Our source for the cytotoxicity values is ChEMBL document CHEMBL4513216, “Probing the Open Global Health Chemical Diversity Library for Multistage-Active Starting Points for Next-Generation Antimalarials” (ACS Infect Dis, 2020).

The data set is described as follows: Toxicity liver stage against HepG2, at 10uM. The note with it: human, HepG2-A16-CD81EGFP cells; read-out: INHIBITION
Further details: test concentration 10 uM, cell line HepG2-A16-CD81EGFP. Format: cell-based. The method, boiled down: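 Uninfected HepG2-A16-CD81EGFP cells, 3 × 10^3 per well, 1536-well, plated on prespotted compound at 10 μM final, parasite-free screening media added to match infected plates; puromycin 10 μM positive, DMSO 0.5% negative; run in parallel with 48 h PbLuc assay at 37 °C, 5% CO2; viability by CellTiter-Glo luminescence, normalized to controls.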

Regarding `CC(NC(=O)NCCOc1ccc(F)c(F)c1)c1nncn1C` (stereo not given), the cytotoxicity at 10 µM is -0.192%. In the case of `CCN1CC2(CC1=O)CN(C(=O)c1ccco1)CCN(C(=O)C(C)C)C2` (stereo not given), the cytotoxicity at 10 µM was -9.16%. In the case of `CCn1cc(CN2CCCN(C3Cc4ccccc4C3)CC2)cn1`, the cytotoxicity at 10 µM amounted to 2.66%.

As for `CNC(=O)C1CCCN1c1nc(C)c2ccccc2n1` (stereo not given), the cytotoxicity at 10 µM turned out to be 10.4%. For `Cc1cc(CC(C)Nc2ncnc3cccc(F)c23)[nH]n1` (stereo not given), the cytotoxicity at 10 µM amounted to 26.4%. With `Cc1cc(CN(C)C(=O)NCC(C)N2CCc3ccccc32)no1` (stereo not given), the cytotoxicity at 10 µM is -5.43%.

Turning to `CCN1CCN(C(=O)NCCOc2ccc3c(c2)OCO3)CC1`, the cytotoxicity at 10 µM is -4.59%. On to `O=C(NCc1ncc(-c2ccccc2)o1)NC1CCC(O)CC1` (stereo not given), for which the cytotoxicity at 10 µM is -41.8%.

Consider `c1ccc2nc(CN3CCCC3c3noc(C4CC4)n3)ccc2c1` (stereo not given), for which the cytotoxicity at 10 µM was -5.48%. Under `CCN1CC2(CC1=O)CN(Cc1cnn(C)c1)CCN(C(=O)C(C)C)C2` (stereo not given) stands -15%; under `CC(Cn1cccn1)NC(=O)N(C)Cc1ccc(C(N)=O)cc1` (stereo not given), 3.37%; under `CN1CCN2CCN(C(=O)c3cnn4cc(CCO)cnc34)CC2C1` (stereo not given), 7.04%.

Turning to `O=C(CO)N1C[C@H]2CN(Cc3cccc(F)c3)C(=O)[C@H]2C1`, the cytotoxicity at 10 µM is -82.3%. Take `CCc1nc(N2CCN(c3ncccn3)CC2)c2cnn(C)c2n1`: the cytotoxicity at 10 µM was -1.04%. Consider `Cc1c(C(=O)N2CCC2(C)C)nnn1-c1cccc2cnccc12`, for which the cytotoxicity at 10 µM is -2.15%.

Turning to `Cc1n[nH]c(C)c1C1CCCN1C(=O)Cc1cccc(F)c1` (stereo not given), the cytotoxicity at 10 µM worked out at 4.8%. In the case of `Cc1noc(CN2CC=C(c3cnn(C4CCS(=O)(=O)C4)c3)CC2)n1` (stereo not given) it was -0.89%; in that of `NC(=O)CN(Cc1ccc(Br)cc1)C(=O)c1ccncc1`, 4.16%; in that of `COc1cc(C(=O)N2CC3(CCNCC3)c3cc(Cl)ccc32)ccn1`, 52.8%. As to `O=c1cccnn1CC1CN(Cc2ccsc2)Cc2nccn2C1` (stereo not given), the cytotoxicity at 10 µM worked out at 1.31%. On to `CCc1nccn1C1CCCN(C(=O)COCC(F)(F)F)C1` (stereo not given), for which the cytotoxicity at 10 µM is -9.74%.

With `Cc1cc(C(=O)N(C)CC(F)(F)C(F)(F)F)ccc1-n1cncn1`, the cytotoxicity at 10 µM was 1.64%. In the case of `CCOCC(=O)N1CC[C@H]2OCC[C@@]2(COc2ncccc2F)C1` it was -152%.

Regarding `COc1ccc(OCc2noc(CN(C)C3CCS(=O)(=O)C3)n2)cc1` (stereo not given), the cytotoxicity at 10 µM was 12.5%. For the compound `Oc1ccccc1-c1n[nH]c(C2CCCO2)n1` (stereo not given), the cytotoxicity at 10 µM is -5.22%. Regarding `COc1ccc2c(c1)OCC(CNC(=O)c1ccc3[nH]nnc3c1)C2` (stereo not given), the cytotoxicity at 10 µM is -7.72%. On to `O=C(NC1CCCC1)c1nc(COc2ccc3c(c2)OCO3)no1`, for which the cytotoxicity at 10 µM came to 2.87%. As to `Cc1ccc(CN2CCCC3(CCCN3S(C)(=O)=O)C2)s1` (stereo not given), the cytotoxicity at 10 µM was -97.9%. Turning to `Cc1nn(C2CCS(=O)(=O)C2)c(O)c1CCc1ccccc1` (stereo not given), the cytotoxicity at 10 µM was -50.2%. As for `COc1ccc2c(c1)OCC(C(=O)NCc1nc3c(s1)CCCC3)C2` (stereo not given), the cytotoxicity at 10 µM was -4.29%.

Regarding `COCC1CN(C(=O)c2cccc(C)n2)Cc2ncnn2C1` (stereo not given), the cytotoxicity at 10 µM came out at 3.84%.

With `O=C(NCC1CC1)C1CN(C(=O)Cc2cccs2)CC12CCOCC2` (stereo not given), the cytotoxicity at 10 µM is 4.76%. Under `CCc1nnc2n1CCN(CC(=O)Nc1cc(C(C)(C)C)nn1C)C2` stands -5.77%; under `CCCS(=O)(=O)N1CC[C@@H]2[C@@H]1CC(=O)N2Cc1csc(C)n1`, -134%; under `CN(Cc1cc2cc(F)ccc2[nH]1)c1cc(C2CCCNC2)ncn1` (stereo not given), 7.16%. For `Cn1cc(C[C@H]2[C@H](O)CCN2CC2CC2)cn1`, the cytotoxicity at 10 µM is -0.516%. On to `CN(CCc1ccccn1)C(=O)CCC1CCCN(c2cnccn2)C1` (stereo not given), for which the cytotoxicity at 10 µM worked out at 4.13%. As for `COc1cc(C#N)ccc1OCCN1CCC(n2ccnc2)CC1`, the cytotoxicity at 10 µM was determined as 2.75%.

On to `O[C@@H]1CC(CNCC2CC2)(COc2cccnc2)C[C@@H]1O` (stereo not given in full), for which the cytotoxicity at 10 µM was -2.64%.

Turning to `O=C(c1csc(-c2ccco2)n1)N(CC1CCOC1)C1CC1` (stereo not given), the cytotoxicity at 10 µM is -2.72%. With `Fc1ccc(CN2CCOCC3(CCN(Cc4nccs4)C3)C2)cc1` (stereo not given), the cytotoxicity at 10 µM was determined as 4.23%. In the case of `CCN(C(=O)CN1CCCC1c1ccc(OC)cc1)c1ccccc1` (stereo not given) it was -2.25%. Turning to `O=C(NC[C@]12COC[C@H]1CN(Cc1ccncc1)C2)c1ccco1`, the cytotoxicity at 10 µM was determined as 8.75%.

Regarding `CCc1nc(C2CCCN2Cc2nnc(C3CC3)o2)no1` (stereo not given), the cytotoxicity at 10 µM was -13.2%. In the case of `CC1(C)CN(C(=O)CC2CCS(=O)(=O)CC2)C[C@]1(C)O` it was 5.91%; in that of `Cn1ncc2c(N3CCS(=O)(=O)CC3)nc(C3CCCC3)nc21`, -1.31%; in that of `OC[C@@H](O)CN(CCC(F)(F)F)c1ncccn1`, 2.41%.

In the case of `CCOCc1cncc2c1CCN(S(=O)(=O)c1ccc(C)cc1)C2`, the cytotoxicity at 10 µM is 11.2%. Regarding `O=S(=O)(c1cccc(F)c1)N1CCCCC1c1ccn[nH]1` (stereo not given), the cytotoxicity at 10 µM stood at 0.692%.

Take `O=C(Cc1n[nH]c2ccccc12)N1CCCC1Cn1cccn1` (stereo not given): the cytotoxicity at 10 µM is -14.7%.

Take `CCN1CCC2(COCc3c(C)nc(N4CCOCC4)nc32)C1` (stereo not given): the cytotoxicity at 10 µM was -141%. As to `c1ccc(Cc2noc(CN3CCOC(Cn4cccn4)C3)n2)cc1` (stereo not given), the cytotoxicity at 10 µM was -6.67%. In the case of `COc1cc(N2CCC(c3nccn3Cc3cccnc3)CC2)ncn1`, the cytotoxicity at 10 µM was -4.4%. Under `Cc1cc(C)n(CCN2CCN(C(=O)c3ccc(Br)o3)CC2)n1` stands -8.46%; under `O=C(c1ccsc1)N1CCN2C[C@H](OCc3ccccn3)C[C@H]2C1`, -71.8%. Under `Cc1noc(C)c1CNC(=O)N1Cc2ccccc2N(C)CC1C` (stereo not given) stands -2.42%; under `CN(Cc1cn2c(n1)CN(Cc1ccsc1)CC2)Cc1ccco1`, -78.5%; under `O=C(Nc1ccnc(OC2CCOC2)c1)c1ccc(F)cc1Cl` (stereo not given), 3.44%. Turning to `O=C1CCC(C(=O)NCc2nncn2-c2ccccc2)CN1` (stereo not given), the cytotoxicity at 10 µM was -12.7%. In the case of `COc1ccc(CN(C)c2ncc(S(N)(=O)=O)s2)c(OC)c1`, the cytotoxicity at 10 µM is -2.03%. On to `CCC(CC)NC(=O)c1ccc2nnc(C3CCN(C(C)=O)C3)n2c1` (stereo not given), for which the cytotoxicity at 10 µM is -2.19%. In the case of `O=C(CCC1CCCO1)NCCCO` (stereo not given), the cytotoxicity at 10 µM worked out at 11.2%.

Consider `CCc1csc(C2CCCN(C(=O)c3ccnc(N(C)C)c3)C2)n1` (stereo not given), for which the cytotoxicity at 10 µM is -6.81%.

Turning to `CC(=O)N(C)c1nc(CN2CCN(Cc3nccn3C)CC2)cs1`, the cytotoxicity at 10 µM worked out at 8.82%. Take `CC(C)[C@@H]1CN(C(=O)c2ccsc2)C[C@H]1C(=O)O`: the cytotoxicity at 10 µM stood at 12.8%. Regarding `COc1ccc(COCC(O)CNC(=O)c2cnc(C)cn2)cc1` (stereo not given), the cytotoxicity at 10 µM is -2%. Under `COc1ccc(CNC(=O)c2nn(C)c3c2CS(=O)(=O)CC3)cc1` stands 8.52%; under `O=c1[nH]c2nc(NCC3CCCO3)ncc2c(=O)n1-c1ccc(F)cc1` (stereo not given), -5.89%; under `CCOCC(O)CN1CCN(C(=O)C(C)(C)CC)CC1` (stereo not given), -20.7%.

For `O=C(NC1CCCN(c2ccccc2Cl)C1)c1ccc(=O)[nH]n1` (stereo not given), the cytotoxicity at 10 µM is -4.46%. With `O=c1[nH]c(-c2ccc(F)c(F)c2)nc2c1CCNC2`, the cytotoxicity at 10 µM is 2.06%.

On to `NC1CCC(NC(=O)c2ccc3nc(-c4ccc(F)cc4)cn3c2)CC1` (stereo not given), for which the cytotoxicity at 10 µM was -17.7%. Take `O=C(Cc1ccccc1Cl)Nc1ccn(CCN2CCOCC2)n1`: the cytotoxicity at 10 µM was -5.44%. In the case of `Cc1cccc(CC(=O)Nc2cnn(C3CCOC3)c2)c1` (stereo not given) it was -0.813%; in that of `Cc1n[nH]c(C)c1NC(=O)C1CCCN(C(=O)NCC(C)C)C1` (stereo not given), 11%. Turning to `c1nc2c(c(C3CC3)n1)CCN(CC1CCOC1)CC2` (stereo not given), the cytotoxicity at 10 µM was 1.26%. In the case of `CCc1nnc2n1CCN(C(C(N)=O)c1ccc(F)cc1)C2` (stereo not given) it was -8.13%; in that of `CN1C[C@@H]2COC[C@]2(C(=O)NCCc2cccs2)C1`, 8.1%; in that of `COc1cccc(OCC2CCCN(c3cc(C(N)=O)ccn3)C2)c1` (stereo not given), 2.13%.

Consider `CCc1ccc(CN2CCCn3c(nc(Cn4ccnc4)cc3=O)C2)o1`, for which the cytotoxicity at 10 µM stood at 4.29%. Regarding `Cc1nc(N2CCOCC2)nc2c1CCN(C(=O)C1(C#N)CC1)CC2`, the cytotoxicity at 10 µM was -117%. On to `COCCC(=O)N1CCCC1c1nccnc1Nc1ncccn1` (stereo not given), for which the cytotoxicity at 10 µM is -14.8%. Regarding `CC(=O)NCc1cc2n(n1)CCN(Cc1cccc(Cl)c1Cl)C2`, the cytotoxicity at 10 µM was -12.8%. As for `Cn1c(Cn2ccnc2)nnc1C1CCN(C(=O)c2ccccn2)CC1`, the cytotoxicity at 10 µM was -104%. For the compound `CCOc1cccc(C2CC(=O)NCc3nc(N4CCCC4)sc32)c1` (stereo not given), the cytotoxicity at 10 µM is -2.53%. Regarding `CC(=O)c1cccc(S(=O)(=O)NCc2cccnc2N(C)C)c1`, the cytotoxicity at 10 µM turned out to be 4.24%. Turning to `c1ccc(C2CN(C3CC3)CC3(CCN(Cc4ncc[nH]4)CC3)C2)cc1` (stereo not given), the cytotoxicity at 10 µM came to 7.31%. In the case of `Cc1cc(C(=O)N[C@H](C)c2onc(C)c2C(=O)O)c(C)o1`, the cytotoxicity at 10 µM was determined as 3.82%. Under `CN(C)C(=O)N1C[C@H]2CC[C@@H](C1)N(Cc1nnc(-c3ccco3)o1)C2` stands 5.9%. Under `COc1ccccc1N1CCN(C(=O)NC(C)c2nncn2C)CC1` (stereo not given) stands -4.23%; under `COCCNC(=O)C1CN(Cc2cccnc2)Cc2ccnn2C1` (stereo not given), -76.1%. With `Cn1ccc(C(=O)N2CCCCC2c2cc(CCO)[nH]n2)n1` (stereo not given), the cytotoxicity at 10 µM is -0.01%.

Regarding `O=C1C(NS(=O)(=O)c2ccc(F)cc2F)CCN1Cc1ccccc1` (stereo not given), the cytotoxicity at 10 µM was -0.885%. For `O=C(C1CC(F)(F)C1)N1C[C@@H]2CN(Cc3ccoc3)CCO[C@@H]2C1`, the cytotoxicity at 10 µM is 7.81%. As for `Cc1cc(C(=O)N2CCCCC2c2nc3cc(F)ccc3[nH]2)no1` (stereo not given), the cytotoxicity at 10 µM stood at 19.6%.
